Compound activity from PubChem BioAssay.
eIF4H FP inh: inhibitors of RNA binding by human eIF4H; actives 0.94% (n = 290,000); AID 2012; inhibition, % at 35 µM; eIF4H fluorescence polarization binding assay; Q15056;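 also: calls also rest on retests at 20 µM and on dose response follow-up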
MLLE-PAM2 inh: inhibitors of microRNA-mediated deadenylation, human PABP1 MLLE binding | actives 0.36% (n = 360,000) | P11940 | AID 588489 | inhibition, % at 20 µM | GST-MLLE / FITC-PAM2 fluorescence polarization; in the data active = inhibition above about 35%, passing the limit was not always enough;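 also: plate controls were DMSO wells with GST-MLLE for no effect and wells lacking GST-MLLE protein for full effect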
Target sequence (P11940 whole entry, looked up): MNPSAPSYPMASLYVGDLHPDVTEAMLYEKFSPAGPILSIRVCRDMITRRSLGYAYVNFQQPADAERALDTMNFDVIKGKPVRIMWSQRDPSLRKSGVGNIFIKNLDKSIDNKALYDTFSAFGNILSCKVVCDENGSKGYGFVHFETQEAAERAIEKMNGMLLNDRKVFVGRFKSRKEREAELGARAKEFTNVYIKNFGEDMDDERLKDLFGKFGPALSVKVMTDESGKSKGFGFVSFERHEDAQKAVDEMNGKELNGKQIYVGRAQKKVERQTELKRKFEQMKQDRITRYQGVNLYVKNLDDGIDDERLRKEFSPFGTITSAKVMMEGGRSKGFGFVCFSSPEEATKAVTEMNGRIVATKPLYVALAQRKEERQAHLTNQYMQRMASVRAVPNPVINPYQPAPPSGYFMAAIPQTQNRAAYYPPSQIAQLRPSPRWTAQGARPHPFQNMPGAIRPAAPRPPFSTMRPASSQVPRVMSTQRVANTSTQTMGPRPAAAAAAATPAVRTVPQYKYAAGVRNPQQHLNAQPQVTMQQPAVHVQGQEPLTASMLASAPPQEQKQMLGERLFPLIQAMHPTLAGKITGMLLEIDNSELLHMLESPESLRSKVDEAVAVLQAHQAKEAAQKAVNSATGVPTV
FID counter: fluorescent intercalator displacement, NS3 helicase counter-screen; DNA fluorescent intercalator displacement, fluorescence; inhibition, % at 7.9 µM; actives 0.17% (n = 290,000); AID 1845; in the data active = inhibition above about 37%;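 also: 0% = vehicle and 100% = reference compound; higher means more ethidium bromide displaced from hairpin DNA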
NS3 helicase inh: HCV NS3 helicase inhibition; inhibition, % at 10.9 µM; NS3 helicase DNA unwinding, Cy5 molecular beacon fluorescence; AID 1800; actives 0.56% (n = 290,000);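 active = inhibition above the mean of all tested compounds plus 3 SD, set per campaign, cut at about 35% in these data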;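 also: 0% = DMSO wells and 100% = thioflavine S control wells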
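Compound dosing – single dose, 10.9 µM nominal final, DMSO 0.8% final · System – NS3 helicase fragment of HCV · Buffer or medium – MOPS pH 6.5, MgCl2, DTT, Tween20, BSA · Signal – Cy5 beacon fluorescence read at start and 1 h · Also added – annealed dual-labelled DNA beacon duplex, ATP-started · Schedule – 1 h at 25 °C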
PABP polyA inh: PABP-poly(A) binding inhibition; actives 1% (n = 290,000); PABP-poly(A) RNA binding, fluorescence polarization; inhibition, % at 35 µM; AID 2014;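 also: calls also rest on retests at 20 µM and on dose response follow-up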
HCV core dimer: HCV core protein dimerization inhibition; TR-FRET GST/Flag-core106 dimerization, 1536-well; actives 0.33% (n = 300,000); inhibition, % at 5 µM;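 active = inhibition above the mean of all tested compounds plus 3 SD, set per screening campaign, cut at about 45% in these data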
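assay system = GST-tagged and Flag-tagged HCV core protein residues 1-106 | controls = unlabelled core106 and no-GST-core106 wells | incubation = compound-protein-antibody incubation 4 h at 22.5 °C | probe or stimulus = Eu donor and XL665 acceptor anti-tag antibodies | read-out = % inhibition based on acceptor/donor emission ratio | signal = TR-FRET 671 and 617 nm emission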
The depositor's hits bear a star; i = inactive; ? = inconclusive; · = no result given; + = active, no number. Sampled rows, rich in hits. Any-hit rate of the full collection: about 2%. Unless noted, no rule for the calls is given here.

SMILES	eIF4H FP inh	MLLE-PAM2 inh	FID counter	NS3 helicase inh	PABP polyA inh	HCV core dimer
O=C(c1ccccc1F)N1CCCC(N2CCN(Cc3ccc4c(c3)OCO4)CC2)C1 (stereo unspecified)	·	-1.7	·	·	·	·
Cc1occc1C(=O)NCc1ccco1	57.8*	-3.6	-2.2	12.5	3.9*	1.7
CN1C(=O)N(C)C2C1NC(=O)N2C (stereo unspecified)	3.9	8.9	4.9	3.5	8.8	-2.2
CCOC(=O)COn1c(=O)c(-c2ccc(F)cc2)[n+]([O-])c2ccccc21	-8.2	-12.6	-6.6	-2.4	1.1	·
CC1(C)Cc2c(C#N)c(N3CCN(C(=O)c4ccccc4)CC3)nc(-c3ccco3)c2CS1	61.6	-1.9	-25.5	22.8	-6.5	87.1*
O=C1/C(=C2\C(=O)N(Cc3ccc(F)cc3)c3ccccc32)SC(=S)N1CCS(=O)(=O)O	10.3	21.7	39.0*	-24.3	34.1	4.8
Cc1cccc(NC(=O)c2nc[nH]c2C(=O)Nc2cc(Br)ccc2F)c1	·	-4.8	·	·	·	·
COc1ccc(CC(=O)OCn2nnc3ccccc3c2=O)cc1OC	92.0*	9.7	-16.0	14.3	88.3*	0.6
O=C(CN1C(=O)S/C(=C/c2cccn2-c2ccc(O)cc2)C1=O)N1CCCC1	-2.3	0.5	-31.8	-2.1	0.9	-5.2
c1ccc(-c2ccnc3nc(N4CCN(c5ccccc5)CC4)nn23)cc1	32.1	2.4	-33.0	-10.5	17.7	8.9
COc1ccc(N2CSC3=C(C#N)C(c4cc(OC)c(OC)cc4OC)CC(=O)N3C2)c(OC)c1 (stereo unspecified)	21.5	-65.1	-30.1	66.5*	36.5	9.2
O=C(O)c1[nH]c2ccccc2c1C(c1ccccc1)c1c(C(=O)O)[nH]c2ccccc12	5.1	2.8	-26.0	-30.6	8.8	4.0
COc1cc(/C=C2\SC(=O)N(c3ccc(Cl)cc3)C2=O)cc([N+](=O)[O-])c1O	95.5*	-4.2	-10.6	0.4	20.6	·
CN(CC(=O)Nc1cccc(F)c1)C(=O)CNS(=O)(=O)c1ccc(N(C)C)c([N+](=O)[O-])c1	·	45.6*	·	·	·	-3.5
O=C1CCCC2=C1C(c1ccc(O)c(O)c1)Nc1ccc3ncccc3c12 (stereo unspecified)	73.7*	-11.9	-3.0	29.9	+	-4.7
CN(C)c1ccc(CN(C(=O)/C=C/c2ccco2)C2CCS(=O)(=O)C2)cc1 (stereo unspecified)	0.8	-0.5	-23.8	0.0	-6.0	-2.2
O=C(NC(=S)Nc1cccc(Cl)c1N1CCOCC1)c1cccs1	-9.5	42.1*	-3.7	4.2	-4.8	2.2
CCOC(=O)C1=C(O)C(=O)N(c2ccc(S(N)(=O)=O)cc2)C1c1ccc(Cl)cc1 (stereo unspecified)	4.2	1.0	-14.1	14.5	6.5	0.9
CN(C)c1cc(Nc2ccc(O)cc2)c([N+](=O)[O-])c2nonc12	-11.4	0.2	4.5	1.5	0.8	-0.2
Nc1nonc1-c1nc2ccccc2n1CC(=O)N/N=C\c1ccc(-c2ccc(Cl)cc2)o1	10.7	-4.0	5.1	4.7	-0.9	83.6*
c1ccc(-c2nc(NCCCn3ccnc3)c3ccccc3n2)cc1	-4.4	-14.9	66.3*	25.0	-1.2	1.1
O=C(Nc1ccc(Br)cc1Cl)c1cnccn1	-4.9	-11.9	-5.6	7.1	11.3	68.1*
CCCCC1NC(C(=O)O)CS1 (stereo unspecified)	-2.2	38.1*	-12.7	22.0	-0.7	-4.5
CC(C)Cc1cc(C(=O)Nc2c(F)cc(F)cc2Br)no1	60.6*	11.4	-6.8	-2.3	-7.5	4.1
CC1CCc2sc(C(=O)N(C)CC(=O)Nc3ccc(N4CCOCC4)cc3)cc2C1 (stereo unspecified)	-6.7	-21.4	-32.5	-7.9	1.7	10.8
SMILES	eIF4H FP inh	MLLE-PAM2 inh	FID counter	NS3 helicase inh	PABP polyA inh	HCV core dimer
O=C(O)c1ccccc1C=NNc1ccccn1	·	9.8	·	·	·	·
CCC(=NCCc1ccc(OC)c(OC)c1)C1=C(O)CC(C)(C)CC1=O	+	-0.9	-4.8	-0.5	60.1	12.6
CCC(C)N(C(=O)CSc1ccc(NC(C)=O)cc1)C1CCS(=O)(=O)C1 (stereo unspecified)	-16.4	45.0*	-6.3	5.2	-5.2	0.0
N#C/C(=C(/O)CSc1ncn[nH]1)c1nc2ccccc2[nH]1	63.6	-13.6	-5.2	9.5	42.8*	24.2
CCn1nc(C(=O)Nc2ccc(S(=O)(=O)Nc3ncccn3)cc2)c2ccccc2c1=O	3.0	-11.9	0.0	-2.6	3.3	-2.4
O=C(/C=C/c1ccccc1)Nc1scc(-c2ccccc2)c1C(=O)O	-2.0	-6.0	-23.3	15.3	-16.1	·
CN(C)C(=S)Nc1cccc(-c2n[nH]c(=S)o2)c1	-9.9	-83.9	-0.4	0.7	9.1	0.7
O=C(Nc1ccccc1-c1ccccc1)c1ccccc1	-5.4	-8.5	-3.9	2.0	-1.0	-2.6
Oc1ccc(/C=N/Nc2ccnc3cc(Cl)ccc23)cc1O	-1.3	-9.9	19.1	-15.2	-28.4	-8.4
NC(=O)CN(c1ccccc1)C1SC(=O)N(Cc2ccccc2)C1=O (stereo unspecified)	-2.1	45.2*	-0.8	3.2	-13.7	4.6
Cc1cc[n+](-c2[nH]c(=O)sc2/C=N/N=C(\[O-])c2ccncc2)cc1	99.8*	40.6*	-8.9	2.4	73.9*	-0.2
O=c1[nH]c(CN2CCCCC2)ccc1O	·	45.0*	·	·	·	·
CC1=CC(C)C(C[N+]2(C)CCCCC2)C(C)C1 (stereo unspecified)	8.7	-117.7	3.5	8.7	61.2*	-0.2
O=C(/C=C/c1ccco1)N1CCCC(c2ccccc2)C1 (stereo unspecified)	42.8	9.3	-15.4	28.4	6.3	48.0*
Cc1ccc(-c2cc(C(=O)N3CCCC3)c3ccccc3n2)s1	-4.0	-17.4	-43.7	3.2	17.6	-6.9
Cc1ccc(-n2c(C)cc(C3=NNC(=NC4CC4)SC3)c2C)cc1C	-9.6	-18.9	-5.0	-13.9	-28.2	6.2
CCN(CC)CCCNc1nc(-c2ccccc2)nc2ccccc12	5.0	3.2	56.6*	23.9	-3.3	-3.3
COc1ccc(C(=O)COC(=O)c2cccnc2Cl)c(OC)c1	58.7*	-15.0	-13.4	6.8	1.5	68.3*
COc1ccc(CCNCC(O)COc2cccc(Br)c2)cc1OC (stereo unspecified)	4.7	-4.3	10.5	-12.5	-0.7	-4.5
COc1ccc(C(c2nnnn2C2CCCCC2)N2CCN(C/C=C/c3ccccc3)CC2)cc1 (stereo unspecified)	·	0.0	·	·	·	·
CC(C)N1CC2(CC(c3ccccc3C(F)(F)F)=NO2)CN1C(=O)c1ccco1 (stereo unspecified)	·	-13.5	·	·	·	·
Nc1ccc2c3c(cccc13)-c1ccccc1-2	·	i	·	·	·	·
O=C(O)CN1C(=O)/C(=C\c2cccc(OCc3ccccc3)c2)SC1=S	5.6	29.8	0.9	25.5	3.5	8.9
COc1ccc2[nH]c3c(=O)n(Cc4ccc(C(=O)NCC5CCCO5)cc4)c(=S)[nH]c3c2c1 (stereo unspecified)	61.4*	-36.1	-19.4	-4.3	+	16.6
